Here are results for 1 compound from ChEMBL document CHEMBL4321819, “Simple Structural Modifications Converting a Bona fide MDM2 PROTAC Degrader into a Molecular Glue Molecule: A Cautionary Tale in the Design of PROTAC Degraders” (J Med Chem, 2019).

Assay [1] concerns MDA-MB-231. Briefly: Antiproliferative activity against human MDA-MB-231 cells harboring mutant p53 assessed as cell growth inhibition without interaction with cereblon after 4 days by WST-8 assay. Type of assay: functional, cell-based. Particulars: MDA-MB-231, 96 h. On the technique in general: Formazan colour is commonly taken as a measure of viable cells.
Assay [2] deals with MDA-MB-468. Put plainly: Antiproliferative activity against human MDA-MB-468 cells transfected with CRBN siRNA LQ-021086-10-0002 assessed as cell growth inhibition after 4 days by WST-8 assay. The class given is functional, cell-based. Particulars: MDA-MB-468, 96 h. A digest of the protocol: (§1)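 MDA-MB-231 or MDA-MB-468 cells transfected for 2 days using Lipofectamine RNAiMAX with MDM2 siRNA, one of two CRBN siRNAs, or non-targeting control siRNA. Compound then added and growth read by WST-8 at 450 nm.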

For assay [3], the target named is T1, Protein cereblon/Eukaryotic peptide chain release factor GTP-binding subunit ERF3A/DNA damage-binding protein 1/Cullin-4A (Homo sapiens) (UniProt Q96SW2+Q16531+Q13619+P15170). Briefly: Protac activity at GSPT1/CUL4/DDB1/CRBN in human RS4:11 cells expressing wild type p53 assessed as decrease in GSPT1 protein level by measuring fold change of protein level before and after treatment at 0.1 uM measured after 3 hrs relative to control.

In assay [4] the target is T1, Protein cereblon/Eukaryotic peptide chain release factor GTP-binding subunit ERF3A/DNA damage-binding protein 1/Cullin-4A (Homo sapiens). Briefly: Protac activity at GSPT1/CUL4/DDB1/CRBN in human RS4:11 cells expressing wild type p53 assessed as decrease in GSPT1 protein level at 10 nM by Western blot analysis. The class given is cell-based. Particulars: TDE = time-dependent effect. A digest of the protocol: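 RS4;11 (wild-type p53) or RS4;11/IRMI-2 (MDM2 inhibitor-resistant derivative, mutant p53) cells kept in RPMI 1640 with 10% FBS at 37 °C, 5% CO₂. 2×10^6 cells/well treated at the indicated concentrations and times, then lysed in ice-cold lysis buffer with protease inhibitor. GSPT1 detected by Western blot with a specific antibody.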
For orientation: Immunoblotting shows a protein as a band on a membrane.

For assay [5], the system named is MDA-MB-468. Briefly: Antiproliferative activity against human MDA-MB-468 cells harboring mutant p53 assessed as cell growth inhibition after 4 days by WST-8 assay. The class given is functional, cell-based. Particulars: MDA-MB-468, 96 h. Put shortly: (§2)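 Leukemia cells seeded at 10000–20000 cells/well, breast cancer lines at 5000–10000 cells/well. Serially diluted compound added, then 4 days at 37 °C, 5% CO2. Growth read with WST-8 reagent after at least 1 h, absorbance at 450 nm. RS4;11, MOLM-13 and breast lines were grown in RPMI 1640; MV-4-11 and HL-60 in IMDM; all with 10% FBS. Mean ± SE, at least three independent experiments.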

The nature of assay [6]: Antiproliferative activity against human RS4:11/IRMI-2 cells harboring p53 hotspot mutation Y236H/R249G assessed as MDM2-independent cell growth inhibition after 4 days by WST-8 assay. The class given is functional, cell-based. Particulars: RS4-11, 96 h. Put shortly:
as §2

Assay [7] deals with MDA-MB-231. Briefly: Antiproliferative activity against human MDA-MB-231 cells harboring mutant p53 assessed as cell growth inhibition after 4 days by WST-8 assay. Type of assay: functional, cell-based. Particulars: MDA-MB-231, 96 h. Put shortly: as §2
Assay [8] deals with T2, Eukaryotic peptide chain release factor GTP-binding subunit ERF3A (Homo sapiens, UniProt P15170). Briefly: Induction of GSPT1 degradation in human MDA-MB-231 cells transfected with CRBN siRNA LQ-021086-11-0002 assessed as decrease in GSPT1 protein level at 0.1 uM after 2 to 24 hrs by Western blot analysis. The class given is cell-based. A digest of the protocol: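 MDA-MB-231 or MDA-MB-468 cells transfected 2 days with CRBN siRNA (Lipofectamine RNAiMAX; non-targeting siRNA as control), then exposed to 0.1 μM for 2 h or 24 h. Cell culture was RPMI 1640 with 10% FBS at 37 °C, 5% CO2. GSPT1 and cereblon protein were probed by Western blot.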

Assay [9] has as its target T3, E3 ubiquitin-protein ligase Mdm2 (Homo sapiens, UniProt Q00987). Put plainly: Induction of MDM2 degradation in human RS4:11 cells assessed as upregulation of p53 at 1 to 30 nM after 1 hr by Western blot analysis. Type of assay: cell-based. A digest of the protocol: (§3)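 Western blots of MDM2 and p53 protein were run on RS4;11 cells (wild-type p53) in RPMI 1640 with 10% FBS. 2×10^6 cells/well were treated at the indicated concentrations for 1 h or 2 h. Lysis was in ice-cold buffer with protease inhibitor, followed by probing with specific antibodies.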

Assay [10] concerns the target Protein cereblon/Eukaryotic peptide chain release factor GTP-binding subunit ERF3A (Homo sapiens) (UniProt Q96SW2+P15170). Briefly: Inhibition of cereblon binding with GSPT1 in human MDA-MB-231 cells assessed as decrease in GSPT1 degradation at 0.1 uM after 2 hrs in presence of 30 uM lenalidomide by Western blot analysis. The class given is cell-based. Put shortly:
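MDA-MB-231 or MDA-MB-468 cells were treated 2 h with or without 30 μM lenalidomide to block cereblon binding. GSPT1 protein level was then assessed by Western blotting.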

Assay [11] concerns the target T3, E3 ubiquitin-protein ligase Mdm2. Briefly: Induction of MDM2 degradation in human RS4:11 cells assessed as downregulation of MDM2 at 1 to 30 nM after 2 hrs by Western blot analysis. The class given is cell-based. A digest of the protocol: as §3
The target of assay [12] is T2, Eukaryotic peptide chain release factor GTP-binding subunit ERF3A. Briefly: Induction of GSPT1 degradation in human RS4:11 cells at 0.1 uM pretreated with proteasome inhibitor PR-171 followed by compound treatment after 2 hrs by Western blot analysis.
A further assay concerns RS4-11. Briefly: Antiproliferative activity against human RS4:11 cells expressing wild type p53 assessed as cell growth inhibition without interaction with cereblon after 4 days by WST-8 assay. Type of assay: functional, cell-based. Particulars: RS4-11, 96 h. Put shortly:
as §2

Assay [13] addresses T3, E3 ubiquitin-protein ligase Mdm2. Put plainly: Induction of MDM2 degradation in human RS4:11/IRMI-2 cells harboring p53 hotspot mutation Y236H/R249G assessed as downregulation of MDM2 at 1 to 30 nM after 2 hrs by Western blot analysis. Type of assay: cell-based. A digest of the protocol: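 RS4;11/IRMI-2 cells are an MDM2 inhibitor-resistant line derived from RS4;11, with p53 mutations confirmed by sequencing. 2×10^6 cells/well were treated 2 h at the indicated concentrations. MDM2 protein was probed by Western blot after lysis in ice-cold buffer with protease inhibitor.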

Assay [14] has as its system MDA-MB-231. Briefly: Antiproliferative activity against human MDA-MB-231 cells assessed as cell growth inhibition after 4 days in presence of control siRNA for 2 days followed by compound treatment by WST-8 assay. Type of assay: functional, cell-based. A digest of the protocol:
as §1

Assay [15] concerns MDA-MB-468. Put plainly: Antiproliferative activity against human MDA-MB-468 cells transfected with MDM2 siRNA assessed as cell growth inhibition after 4 days by WST-8 assay. The class given is functional, cell-based. Particulars: MDA-MB-468, 96 h. A digest of the protocol: as §1
The subject of assay [16] is MDA-MB-231. Briefly: Antiproliferative activity against human MDA-MB-231 cells transfected with CRBN siRNA LQ-021086-10-0002 assessed as cell growth inhibition after 4 days by WST-8 assay. Particulars: MDA-MB-231, 72 h, in the assay text read “after 3 days” for “after 4 days”. The class given is functional, cell-based. Put shortly: as §1
A further assay concerns HL-60. Put plainly: Antiproliferative activity against human HL60 cells with lack of p53 assessed as cell growth inhibition after 4 days by WST-8 assay. Particulars: HL-60, 96 h. The class given is functional, cell-based. Put shortly:
as §2

The nature of assay [17]: Antiproliferative activity against human RS4:11/IRMI-2 cells harboring p53 hotspot mutation Y236H/R249G assessed as cell growth inhibition without interaction with cereblon after 4 days by WST-8 assay. The class given is functional, cell-based. Particulars: RS4-11, 96 h. A digest of the protocol: as §2

The source made the active and inactive calls. No cut-off for these calls is given here.

T3 sequence (Q00987 whole entry, looked up): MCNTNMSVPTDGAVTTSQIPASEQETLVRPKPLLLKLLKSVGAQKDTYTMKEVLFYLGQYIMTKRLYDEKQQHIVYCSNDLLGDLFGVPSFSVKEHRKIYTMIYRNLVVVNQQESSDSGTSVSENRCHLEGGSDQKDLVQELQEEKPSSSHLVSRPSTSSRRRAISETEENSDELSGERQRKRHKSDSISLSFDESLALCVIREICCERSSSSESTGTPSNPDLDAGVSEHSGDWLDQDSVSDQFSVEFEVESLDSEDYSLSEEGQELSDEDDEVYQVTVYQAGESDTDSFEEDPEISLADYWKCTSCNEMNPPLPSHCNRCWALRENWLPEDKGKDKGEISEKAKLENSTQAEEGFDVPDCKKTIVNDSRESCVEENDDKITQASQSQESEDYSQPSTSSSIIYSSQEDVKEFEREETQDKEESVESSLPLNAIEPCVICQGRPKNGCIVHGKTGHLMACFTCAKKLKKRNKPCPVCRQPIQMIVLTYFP
T2 sequence (P15170 whole entry): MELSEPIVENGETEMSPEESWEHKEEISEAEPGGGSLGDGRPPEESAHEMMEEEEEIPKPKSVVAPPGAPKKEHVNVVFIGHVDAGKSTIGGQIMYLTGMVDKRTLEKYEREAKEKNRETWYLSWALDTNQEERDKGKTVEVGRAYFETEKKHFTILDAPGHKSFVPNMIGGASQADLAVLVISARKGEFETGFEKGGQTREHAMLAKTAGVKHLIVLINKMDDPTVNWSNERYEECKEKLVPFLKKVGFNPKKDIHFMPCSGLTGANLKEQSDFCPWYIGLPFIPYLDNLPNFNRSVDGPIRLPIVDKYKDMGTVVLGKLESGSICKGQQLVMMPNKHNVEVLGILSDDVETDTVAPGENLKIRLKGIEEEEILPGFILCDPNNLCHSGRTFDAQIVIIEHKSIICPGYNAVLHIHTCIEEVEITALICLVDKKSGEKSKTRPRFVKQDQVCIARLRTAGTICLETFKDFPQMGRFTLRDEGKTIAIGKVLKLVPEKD
T1 sequence (P15170 whole entry, looked up): as the sequence (P15170 whole entry) above
T1 sequence (Q13619 whole entry, looked up): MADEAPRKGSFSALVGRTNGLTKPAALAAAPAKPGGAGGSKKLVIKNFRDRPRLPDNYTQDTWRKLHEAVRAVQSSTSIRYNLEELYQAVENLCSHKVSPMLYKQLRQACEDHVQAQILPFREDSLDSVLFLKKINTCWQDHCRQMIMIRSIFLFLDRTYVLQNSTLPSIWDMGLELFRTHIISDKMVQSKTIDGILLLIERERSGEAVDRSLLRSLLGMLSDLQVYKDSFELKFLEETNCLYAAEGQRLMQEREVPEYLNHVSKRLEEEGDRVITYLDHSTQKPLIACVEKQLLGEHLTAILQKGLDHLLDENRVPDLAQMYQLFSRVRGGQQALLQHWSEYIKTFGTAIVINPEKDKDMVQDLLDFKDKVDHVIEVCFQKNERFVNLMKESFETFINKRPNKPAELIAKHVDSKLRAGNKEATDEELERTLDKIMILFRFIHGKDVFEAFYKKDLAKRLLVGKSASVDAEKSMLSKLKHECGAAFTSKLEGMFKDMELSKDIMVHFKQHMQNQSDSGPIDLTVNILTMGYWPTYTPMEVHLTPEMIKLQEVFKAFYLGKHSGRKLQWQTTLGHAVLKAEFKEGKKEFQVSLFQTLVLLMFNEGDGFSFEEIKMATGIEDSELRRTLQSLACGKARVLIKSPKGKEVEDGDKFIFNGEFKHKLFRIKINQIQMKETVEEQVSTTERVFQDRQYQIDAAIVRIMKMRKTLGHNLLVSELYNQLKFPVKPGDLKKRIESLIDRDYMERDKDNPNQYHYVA
T1 sequence (Q16531 whole entry, looked up): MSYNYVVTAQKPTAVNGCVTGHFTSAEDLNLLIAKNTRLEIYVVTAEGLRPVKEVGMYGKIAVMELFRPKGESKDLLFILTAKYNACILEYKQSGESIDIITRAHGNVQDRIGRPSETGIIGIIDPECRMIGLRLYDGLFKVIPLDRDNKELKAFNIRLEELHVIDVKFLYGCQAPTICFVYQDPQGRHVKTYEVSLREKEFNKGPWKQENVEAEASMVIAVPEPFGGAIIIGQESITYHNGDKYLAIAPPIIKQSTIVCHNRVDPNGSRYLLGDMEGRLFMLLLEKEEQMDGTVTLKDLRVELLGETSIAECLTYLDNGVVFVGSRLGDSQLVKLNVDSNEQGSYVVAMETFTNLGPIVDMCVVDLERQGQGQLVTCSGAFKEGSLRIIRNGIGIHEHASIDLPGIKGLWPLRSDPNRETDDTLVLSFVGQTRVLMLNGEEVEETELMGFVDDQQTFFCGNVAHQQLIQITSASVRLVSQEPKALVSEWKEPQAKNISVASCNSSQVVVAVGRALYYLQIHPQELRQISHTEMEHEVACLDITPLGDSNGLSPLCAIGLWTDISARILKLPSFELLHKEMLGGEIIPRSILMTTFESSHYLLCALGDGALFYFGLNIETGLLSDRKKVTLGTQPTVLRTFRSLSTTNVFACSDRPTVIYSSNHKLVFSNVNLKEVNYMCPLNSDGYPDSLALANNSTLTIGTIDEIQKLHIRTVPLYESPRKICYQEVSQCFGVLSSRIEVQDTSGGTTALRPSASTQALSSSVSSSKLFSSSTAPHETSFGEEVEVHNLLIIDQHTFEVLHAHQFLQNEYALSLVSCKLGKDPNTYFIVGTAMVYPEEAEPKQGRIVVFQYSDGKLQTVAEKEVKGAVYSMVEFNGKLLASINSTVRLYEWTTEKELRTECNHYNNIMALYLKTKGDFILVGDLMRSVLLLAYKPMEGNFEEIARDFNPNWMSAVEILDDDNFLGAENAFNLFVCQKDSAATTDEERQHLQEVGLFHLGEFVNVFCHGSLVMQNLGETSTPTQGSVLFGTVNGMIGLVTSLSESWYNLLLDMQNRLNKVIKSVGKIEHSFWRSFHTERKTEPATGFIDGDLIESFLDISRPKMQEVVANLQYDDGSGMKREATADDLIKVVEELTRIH
T1 sequence (Q96SW2 whole entry, looked up): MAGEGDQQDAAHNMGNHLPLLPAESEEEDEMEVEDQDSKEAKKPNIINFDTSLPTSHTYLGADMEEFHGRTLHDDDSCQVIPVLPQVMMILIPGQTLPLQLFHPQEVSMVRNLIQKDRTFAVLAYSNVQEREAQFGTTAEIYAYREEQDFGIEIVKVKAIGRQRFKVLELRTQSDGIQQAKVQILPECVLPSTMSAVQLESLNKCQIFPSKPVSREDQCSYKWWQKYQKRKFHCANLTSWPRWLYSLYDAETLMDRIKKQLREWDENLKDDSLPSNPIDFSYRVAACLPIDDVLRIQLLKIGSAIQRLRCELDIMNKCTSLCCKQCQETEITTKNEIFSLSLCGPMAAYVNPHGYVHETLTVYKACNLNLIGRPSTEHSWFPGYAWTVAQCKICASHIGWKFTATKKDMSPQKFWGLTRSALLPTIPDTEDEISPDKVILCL
Sequence of Protein cereblon/Eukaryotic peptide chain release factor GTP-binding subunit ERF3A (Homo sapiens) (P15170 whole entry, looked up): as the sequence (P15170 whole entry) above
Sequence of Protein cereblon/Eukaryotic peptide chain release factor GTP-binding subunit ERF3A (Homo sapiens) (Q96SW2 whole entry, looked up): as the sequence (Q96SW2 whole entry, looked up) above

As for `O=C1CCC(N2Cc3c(CCCCCNC(=O)[C@@H]4NC5(CCCCC5)[C@@]5(C(=O)Nc6cc(Cl)ccc65)[C@H]4c4cccc(Cl)c4F)cccc3C2=O)C(=O)N1` (some centres undefined), the IC50 with MDA-MB-231 [1] is 39.4 nM; in the assay on MDA-MB-468 [2], more than 1000 nM; with MDA-MB-468 [5] it was 26.4 nM; in assay [6], 2.6 nM; in the assay on MDA-MB-231 [7] it was 39.4 nM; with RS4-11, 0.17 nM. Also, the IC50 in the assay with MDA-MB-231 [14] is 28.9 nM; in the assay on MDA-MB-468 [15], 19.8 nM; in the assay on MDA-MB-231 [16] it was more than 3000 nM; in the assay with HL-60, 8.3 nM; in [17], 2.6 nM. Further, the fold change in assay [3] came out at 5.3. Further, the Activity result in assay [4] was “Tde”. Moreover, the outcome in [8], in [9] and in [12] was inactive. Besides, the inhibition result in assay [10] is “Active”. The result in [11] and in [13] was Active.

As usually defined, the IC50 is the concentration needed to halve the response being measured.
